Data published in ChEMBL document CHEMBL1126690, “2'-substituted chalcone derivatives as inhibitors of interleukin-1 biosynthesis” (J Med Chem, 1993).

Columns and labels:
Assay type in all cases: functional
Homo sapiens [1] = species: Homo sapiens; assay: (§1) Inhibition of the production of Interleukin-1-beta from human peripheral blood monocytes stimulated with lipopolysaccharide (LPS)
Summary of the method: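 Drug in DMSO (1.0 μL) added, 60 min preincubation, then LPS (Salmonella typhimurium; 1.0 μg/mL stock, 20 μL/well). After 20 h, supernatant IL-1β by ELISA; MTT viability on cells.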

Homo sapiens [2] = species: Homo sapiens; assay: (§2) Inhibition of the production of Interleukin-1-beta from human peripheral blood monocytes stimulated with lipopolysaccharide (LPS) at 10 uM
Homo sapiens [3] = species: Homo sapiens; assay: as §2; remark: listed apart in the source
Summary of the method: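 Elutriated human monocytes in RPMI 1640 + 5% FBS, drug added in DMSO 60 min before LPS (Salmonella typhimurium). Tested at 10 μM, the highest concentration assayed. After 20 h, supernatant IL-1β measured by ELISA in duplicate; percent inhibition vs control; MTT viability checked.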

Mus musculus = assay: In vivo activity expressed as percentage survival at 600 mg/kg in mouse septic shock model
Summary of the method: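 Female C57Bl/6 mice (18–20 g), groups of 10, given LPS ip (E. coli 0127:B8, in 0.9% saline, 40 mg/kg). Compound in 0.25% methylcellulose (beadmilled 60 min) dosed orally by gavage 20 min later (0.1 mL/g), then every 4 h for 24 h; vehicle controls. Deaths recorded over 3 days; percent survival, χ² at p<0.05, mean of three experiments.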

Homo sapiens [4] = species: Homo sapiens; assay: as §1; remark: listed apart in the source
Summary of the method: (§3)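 Human monocytes elutriated from whole blood, 2×10^6 cells/well in RPMI 1640 + 5% FBS. Drug in DMSO (1.0 μL) added, 60 min preincubation, then LPS (Salmonella typhimurium; 1.0 μg/mL stock, 20 μL/well). After 20 h, supernatant IL-1β by ELISA; MTT viability on cells.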

Homo sapiens [5] = species: Homo sapiens; assay: Inhibition of the production of Interleukin-1-beta from human peripheral blood monocytes stimulated with lipopolysaccharide (LPS).; summary of the method: as §3

Row | SMILES | IC50 (Homo sapiens [1]) [nM] | also measured
1 | COC(=O)c1cccc(/C=C/C(=O)c2c(OC)cc(OC)cc2OC)c1 | 1650 | –
2 | O=C(O)c1ccccc1C(=O)/C=C/c1ccccc1 | – | inhibition at 10 µM (Homo sapiens [2]): 37%
3 | COc1cc(C(=O)/C=C/c2ccc(N(C)C)cc2)cc(OC)c1OC | – | inhibition at 10 µM (Homo sapiens [3]): 0%
4 | O=C(/C=C/c1ccccc1)c1ccc([N+](=O)[O-])cc1 | – | inhibition at 10 µM (Homo sapiens [2]): 0%
5 | COC(=O)c1ccccc1C(=O)/C=C/c1ccc(C(=O)Nc2nccs2)cc1 | 2030 | survival at 600 mg/kg (Mus musculus): 30%
6 | COc1cc(OC)c(C(=O)/C=C/c2ccc(C(=O)N(C)c3nccs3)cc2)c(OC)c1 | 1010 | –
7 | CS(=O)(=O)Nc1ccccc1C(=O)/C=C/c1ccccc1 | – | inhibition at 10 µM (Homo sapiens [3]): 0%
8 | COc1cc(OC)c(C(=O)/C=C/c2ccccn2)c(OC)c1 | 596 | –
9 | COc1cc(OC)c(C(=O)/C=C(\C)c2ccccc2)c(OC)c1 | – | inhibition at 10 µM (Homo sapiens [2]): 0%
10 | COc1cc(OC)c(C(=O)/C=C/c2cccnc2)c(OC)c1 | 1330 | –
11 | COc1cc(OC)c(C(/C=C/c2ccccc2)=N/O)c(OC)c1 | – | Inhibition (Homo sapiens [4]): 34%
12 | COc1cc(OC)c(C/C=C/c2ccccc2)c(OC)c1 | – | inhibition at 10 µM (Homo sapiens [3]): 0%
13 | COc1cc(OC)c(C(=O)/C=C/c2cccc(C(=O)O)c2)c(OC)c1 | 6760 | –
14 | COC(=O)c1ccc(C(=O)/C=C/c2ccccc2)cc1 | – | inhibition at 10 µM (Homo sapiens [2]): 5%
15 | COc1cc(OC)c(C(=O)/C=C/c2cccc(C(=O)Nc3cccnc3)c2)c(OC)c1 | 1630 | –
16 | COc1cc(OC)c(C(=O)/C=C/c2ccc(C(=O)N(C)C)cc2)c(OC)c1 | 2800 | –
17 | COc1cccc(/C=C/C(=O)c2c(OC)cc(OC)cc2OC)c1 | 1800 | –
18 | COc1cc(OC)c(C(=O)C=C(c2ccccc2)c2ccccc2)c(OC)c1 | – | inhibition at 10 µM (Homo sapiens [2]): 0%

Row | SMILES | IC50 (Homo sapiens [1]) [nM] | also measured
19 | COc1cc(OC)c(C(=O)/C=C/c2ccc(C(=O)O)cc2)c(OC)c1 | 6230 | –
20 | COc1cc(OC)c(C(=O)CCc2ccccc2)c(OC)c1 | – | inhibition at 10 µM (Homo sapiens [3]): 0%
21 | COc1cc(OC)c(C(=O)/C=C/c2ccc(C(N)=O)cc2)c(OC)c1 | 1790 | –
22 | O=C(Nc1nccs1)c1ccc(/C=C/C(=O)c2ccccc2C(=O)O)cc1 | – | inhibition at 10 µM (Homo sapiens [3]): 22%
23 | CCOc1ccc(C(=O)/C=C/c2ccccc2)cc1 | – | inhibition at 10 µM (Homo sapiens [2]): 15%
24 | COc1cc(OC)c(C(=O)/C=C/c2ccc(C(=O)Nc3nccs3)cc2)c(OC)c1 | 355 | survival at 600 mg/kg (Mus musculus): 55%
25 | COc1cc(OC)c(C(=O)NCc2ccccc2)c(OC)c1 | – | inhibition at 10 µM (Homo sapiens [3]): 0%
26 | COc1cc(OC)c(C(=O)/C=C/c2c(F)cccc2F)c(OC)c1 | 1290 | –
27 | COc1cc(OC)c(C(=O)/C=C/c2ccc(C(=O)Nc3cccnc3)cc2)c(OC)c1 | 793 | survival at 600 mg/kg (Mus musculus): 50%
28 | COC(=O)c1ccccc1C(=O)/C=C/c1ccccc1 | 1950 | survival at 600 mg/kg (Mus musculus): 20%
29 | COc1cc(OC)c(C(=O)/C=C/c2nccn2C)c(OC)c1 | 3800 | –
30 | COc1cc(OC)c(C(=O)/C=C/c2cnccn2)c(OC)c1 | 693 | –
31 | COC(=O)c1ccc(/C=C/C(=O)c2c(OC)cc(OC)cc2OC)cc1 | 1930 | –
32 | COc1cc(OC)c(NC(=O)/C=C/c2ccccc2)c(OC)c1 | – | inhibition at 10 µM (Homo sapiens [3]): 0%
33 | COc1cc(OC)c(C(=O)c2ccc(-c3ccccc3)cc2)c(OC)c1 | – | inhibition at 10 µM (Homo sapiens [3]): 26%
34 | COc1cc(OC)c(C(=O)/C=C/c2ccccc2)c(OC)c1 | – | IC50 (Homo sapiens [5]): 1250 nM
35 | COc1ccc(C(=O)/C=C/c2ccccc2)cc1OC [3',4'-DIMETHOXYCHALCONE] | – | inhibition at 10 µM (Homo sapiens [2]): 44%
36 | COc1ccc(C(=O)/C=C/c2ccccc2)cc1 [4'-METHOXYCHALCONE] | – | inhibition at 10 µM (Homo sapiens [2]): 29%

Further lines, with some results ahead:

Row | IC50 (Homo sapiens [1]) [nM] | SMILES | also measured
37 | 6200 | O=C(/C=C/c1ccccc1)c1ccccn1 | –
38 | 1520 | O=C(/C=C/c1ccccc1)c1ccccc1[N+](=O)[O-] | –
39 | 5750 | O=C(/C=C/c1ccccc1)c1cccs1 | –
40 | 5400 | COc1cc(OC)c(C(O)/C=C/c2ccccc2)c(OC)c1 (configuration not stated) | –
41 | 5170 | COc1cc(OC)c(C(=O)/C(C)=C/c2ccccc2)c(OC)c1 | –
42 | 592 | COc1cc(OC)c(C(=O)/C=C/c2ccncc2)c(OC)c1 | –
43 | 2230 | COc1ccccc1C(=O)/C=C/c1ccccc1 | –
44 | 2000 | COc1cccc(/C=C/C(=O)c2ccccc2)c1OC | –
45 | 609 | CCOc1ccccc1C(=O)/C=C/c1ccccc1 | –
46 | 748 | O=C(/C=C/c1ccccc1)c1ccccc1C(F)(F)F | –
47 | 1770 | CN(C)c1ccccc1C(=O)/C=C/c1ccccc1 | –
48 | 2230 | O=C(/C=C/c1ccccc1)c1ccccc1OCc1ccccc1 | –
49 | 503 | COc1cc(OC)c(C(=O)/C=C/c2cccc(C(=O)Nc3nccs3)c2)c(OC)c1 | –
50 | 1730 | CC(=O)Nc1ccccc1C(=O)/C=C/c1ccccc1 | –
51 | 1840 | COc1cc(C(=O)/C=C/c2ccccc2)cc(OC)c1OC | –
52 | 577 | COc1cc(OC)c(C(=O)/C=C/c2cccc(C(=O)Nc3ccccc3)c2)c(OC)c1 | –

Row | IC50 (Homo sapiens [1]) [nM] | SMILES | also measured
53 | 1670 | COc1cccc(C(=O)/C=C/c2ccccc2)c1OC | –
54 | 311 | COc1cc(OC)c(C(=O)/C=C/c2ccnc3ccccc23)c(OC)c1 | –
55 | 1150 | COc1cccc(OC)c1C(=O)/C=C/c1ccccc1 | –
56 | 1710 | COc1ccc(C(=O)/C=C/c2ccccc2)c(OC)c1OC | –
57 | 5500 | CN(C)C(=O)c1ccccc1C(=O)/C=C/c1ccccc1 | –
58 | 1660 | O=C(/C=C/c1ccccc1)c1ccccc1Br | –
59 | 6500 | Cc1cc(C)c(C(=O)/C=C/c2ccccc2)c(C)c1 | –
60 | 803 | COc1cc(OC)c(C(=O)/C=C/c2ccc(C(=O)Nc3ccccc3)cc2)c(OC)c1 | –
61 | 2330 | COc1ccc(/C=C/C(=O)c2ccccc2)cc1OC | –
62 | 5850 | O=C(/C=C/c1ccccc1)c1ccccc1NS(=O)(=O)C(F)(F)F | –
63 | 1650 | CCOc1ccccc1C(=O)/C=C/c1ccncc1 | –
64 | 1080 | O=C(/C=C/c1ccccc1)c1c(Cl)cccc1Cl | –
65 | 1410 | O=C(/C=C/c1ccccc1)c1c2ccccc2cc2ccccc12 | –
66 | 4300 | O=C(/C=C/c1ccccc1)c1ccccc1O [2'-HYDROXYCHALCONE] | –
67 | 6130 | O=C(/C=C/c1ccccc1)c1ccc(O)cc1 [4'-HYDROXYCHALCONE] | –
68 | 6280 | O=C(/C=C/c1ccccc1)c1ccccc1 [CHALCONE] | –
